In ChEMBL document CHEMBL3399974, “Discovery and SAR of novel series of imidazopyrimidinones and dihydroimidazopyrimidinones as positive allosteric modulators of the metabotropic glutamate receptor 5 (mGlu5)” (Bioorg Med Chem Lett, 2015) one finds Emax, EC50 and metabolised data, which are given here for 24 compounds.

Series [1] has as its target Metabotropic glutamate receptor 5 (Rattus norvegicus) (UniProt P31424). Put plainly: Positive allosteric modulation at rat mGluR5 expressed in HEK293 cells assessed as amplitude of response at 30 uM by calcium mobilization assay relative to glutamate. The class given is functional, cell-based. The essentials: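 HEK293 cells stably expressing rat mGlu5 were used in a calcium mobilization assay. Test compound was given at 30 µM, and response amplitude is expressed as percent of the maximal response to 100 µM glutamate. Values are the average of three or more independent determinations.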
A general note: Calcium assays in cells follow changes in intracellular calcium, usually with a dye or a luminescent sensor.

In series [2] the target is Metabotropic glutamate receptor 5 (Rattus norvegicus, UniProt P31424). Put plainly: Positive allosteric modulation at rat mGluR5 expressed in HEK293 cells by calcium mobilization assay. Format: functional, cell-based. The essentials: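 HEK293 cells stably expressing rat mGlu5 were run in a 'triple add' calcium mobilization assay that detects agonism, PAM and NAM activity together. Response amplitude was expressed as % of the maximal response to 100 µM glutamate. Values are the mean of three or more independent determinations.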
Chain of Metabotropic glutamate receptor 5 (P31424 whole entry): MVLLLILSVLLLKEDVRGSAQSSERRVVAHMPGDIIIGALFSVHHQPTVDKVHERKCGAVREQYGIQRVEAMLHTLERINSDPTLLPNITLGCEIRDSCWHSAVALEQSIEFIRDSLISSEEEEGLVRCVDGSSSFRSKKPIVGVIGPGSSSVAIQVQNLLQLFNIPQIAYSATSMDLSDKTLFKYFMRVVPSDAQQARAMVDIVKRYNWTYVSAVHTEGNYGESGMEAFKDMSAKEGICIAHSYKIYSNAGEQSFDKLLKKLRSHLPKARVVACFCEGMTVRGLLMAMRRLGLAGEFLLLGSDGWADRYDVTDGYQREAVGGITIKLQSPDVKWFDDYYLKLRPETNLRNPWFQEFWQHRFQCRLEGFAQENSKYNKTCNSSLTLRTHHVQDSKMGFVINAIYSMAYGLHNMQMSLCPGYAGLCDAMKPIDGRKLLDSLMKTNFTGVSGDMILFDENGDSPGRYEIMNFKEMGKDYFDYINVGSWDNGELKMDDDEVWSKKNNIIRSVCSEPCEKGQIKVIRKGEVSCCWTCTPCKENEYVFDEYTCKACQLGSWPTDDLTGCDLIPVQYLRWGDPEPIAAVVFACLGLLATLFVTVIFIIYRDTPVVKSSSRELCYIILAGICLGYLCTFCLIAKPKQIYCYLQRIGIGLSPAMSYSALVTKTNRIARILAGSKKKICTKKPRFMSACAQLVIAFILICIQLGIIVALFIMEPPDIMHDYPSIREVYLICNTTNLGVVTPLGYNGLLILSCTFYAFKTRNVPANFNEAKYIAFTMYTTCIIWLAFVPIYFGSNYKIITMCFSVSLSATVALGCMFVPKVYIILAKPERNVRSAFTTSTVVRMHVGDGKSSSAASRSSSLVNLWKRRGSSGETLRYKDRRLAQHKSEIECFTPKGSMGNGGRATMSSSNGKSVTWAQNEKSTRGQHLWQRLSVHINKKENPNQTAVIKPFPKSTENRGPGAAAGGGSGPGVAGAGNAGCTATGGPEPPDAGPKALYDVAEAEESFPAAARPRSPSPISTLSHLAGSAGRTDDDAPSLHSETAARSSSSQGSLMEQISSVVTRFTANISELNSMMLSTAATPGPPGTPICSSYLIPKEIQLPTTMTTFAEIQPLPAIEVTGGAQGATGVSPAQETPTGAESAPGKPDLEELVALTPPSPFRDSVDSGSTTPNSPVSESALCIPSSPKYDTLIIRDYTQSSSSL

Series [3] is described as follows: Drug metabolism in human liver microsomes assessed as compound metabolized at 1 uM after 15 mins. As to conditions: read-out: Drug metabolism. The class given is ADME. The essentials:
(§1)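 Test compound at 1 µM was incubated for 15 min with liver microsomes (human for HLM, rat for RLM). Read-out was % of compound metabolized.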
(Liver microsomes are a subcellular fraction often used to study metabolism.)

Series [4] is described as follows: Drug metabolism in rat liver microsomes assessed as compound metabolized at 1 uM after 15 mins. The class given is ADME. As to conditions: read-out: Drug metabolism. In a few lines:
as §1

Chain of Metabotropic glutamate receptor 5 (Rattus norvegicus) (P31424 21-1203 limits assumed): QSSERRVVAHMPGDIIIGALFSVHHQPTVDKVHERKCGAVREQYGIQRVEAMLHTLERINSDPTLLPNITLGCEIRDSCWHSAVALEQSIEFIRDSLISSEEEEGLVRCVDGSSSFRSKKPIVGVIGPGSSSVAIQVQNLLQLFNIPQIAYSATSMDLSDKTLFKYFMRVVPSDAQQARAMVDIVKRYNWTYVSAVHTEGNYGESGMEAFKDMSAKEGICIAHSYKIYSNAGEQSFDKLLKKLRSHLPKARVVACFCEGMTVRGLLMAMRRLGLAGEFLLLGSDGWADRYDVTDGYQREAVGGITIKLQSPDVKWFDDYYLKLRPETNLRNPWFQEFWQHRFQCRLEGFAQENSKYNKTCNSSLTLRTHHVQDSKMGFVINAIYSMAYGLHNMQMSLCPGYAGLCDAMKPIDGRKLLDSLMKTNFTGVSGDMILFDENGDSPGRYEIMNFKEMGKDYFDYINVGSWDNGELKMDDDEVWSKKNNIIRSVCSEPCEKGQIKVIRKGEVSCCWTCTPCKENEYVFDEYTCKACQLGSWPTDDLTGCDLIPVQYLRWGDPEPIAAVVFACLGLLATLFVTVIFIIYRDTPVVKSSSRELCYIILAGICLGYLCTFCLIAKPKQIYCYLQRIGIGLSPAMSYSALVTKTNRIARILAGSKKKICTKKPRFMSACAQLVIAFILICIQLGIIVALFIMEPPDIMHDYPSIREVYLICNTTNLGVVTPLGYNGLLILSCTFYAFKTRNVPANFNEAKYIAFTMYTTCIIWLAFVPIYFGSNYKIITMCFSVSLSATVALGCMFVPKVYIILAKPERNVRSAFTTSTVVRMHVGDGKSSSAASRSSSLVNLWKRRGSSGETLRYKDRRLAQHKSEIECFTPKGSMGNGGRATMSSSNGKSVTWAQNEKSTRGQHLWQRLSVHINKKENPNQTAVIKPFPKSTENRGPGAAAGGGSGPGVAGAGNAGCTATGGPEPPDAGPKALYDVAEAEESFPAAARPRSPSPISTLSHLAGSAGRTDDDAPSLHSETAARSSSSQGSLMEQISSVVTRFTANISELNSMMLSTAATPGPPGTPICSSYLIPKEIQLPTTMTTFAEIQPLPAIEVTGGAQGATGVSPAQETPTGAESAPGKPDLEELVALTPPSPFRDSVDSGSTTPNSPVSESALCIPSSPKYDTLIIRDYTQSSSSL

With `Cc1cc(N2CCc3nc(COc4ccccc4)cn3C2=O)ncc1F`, in series [1], the maximum response (Emax) (in general, the greatest response seen or fitted, relative to the assay's reference) was 87%. Further, the EC50 (usually the concentration at which the effect is half-maximal) in series [2] came to 371 nM.

Regarding `O=C1N(c2ccc(F)cn2)CCc2nc(COc3ccccc3)cn21`, the Emax in series [1] turned out to be 66%. Besides, the metabolised at 0.25 h, 1 µM was determined as 1% in series [3] and 14% in series [4]. For the same compound, the half-maximal effective concentration (EC50) in series [2] came to 359 nM.

Take `O=c1n(Cc2ccccc2)ccc2nc(COc3ccccc3)cn12`: the Emax in series [1] was 93%. Also, the EC50 in series [2] was found to be 1590 nM.

In the case of `Cc1cccc(OCc2cn3c(n2)CCN(c2ccc(F)cc2)C3=O)c1`, in series [1], the Emax is 47%. The EC50 in series [2] came to 285 nM.

In the case of `O=c1n(-c2ccc(F)cc2)ccc2nc(COc3cccc(F)c3)cn12`, the Emax in series [1] turned out to be 91%. Besides, the metabolised at 0.25 h, 1 µM in series [3] was 13%; in series [4], 28%. The 50% effective concentration (EC50) in series [2] turned out to be 230 nM.

`O=C1N(c2ccc(F)cc2)CCc2nc(COc3ccc(F)cc3)cn21`: the maximum response (Emax) in series [1] is 88%. The metabolised at 0.25 h, 1 µM came out at 3% in series [3] and 11% in series [4]. Moreover, the EC50 in series [2] amounted to 197 nM.

On to `O=c1n(-c2ccc(F)c(F)c2)ccc2nc(COc3ccccc3)cn12`, for which the Emax in series [1] stood at 93%. The EC50 in series [2] was 230 nM.

In the case of `O=c1n(-c2ccc(F)cc2)ccc2nc(COc3ccc(F)cc3)cn12`, the maximal effect (Emax) in series [1] came to 85%. Besides, the metabolised at 0.25 h, 1 µM in series [3] amounted to 11%; in series [4], 29%. The 50% effective concentration (EC50) in series [2] amounted to 375 nM.

In the case of `Cc1cc(-n2ccc3nc(COc4ccccc4)cn3c2=O)ncc1F`, the maximal response (Emax) in series [1] was found to be 77%. Also, the values for the metabolised at 0.25 h, 1 µM in series [3] and in series [4] were 17% and 49%, respectively. For the same compound, the EC50 in series [2] worked out at 435 nM.

In the case of `O=c1n(-c2cccc(F)c2)ccc2nc(COc3ccccc3)cn12`, in series [1], the maximal response (Emax) was 69%. The metabolised at 0.25 h, 1 µM in series [3] came to 47%; in series [4] it was 71%. Also, the EC50 in series [2] came out at 514 nM.

Regarding `CN(C)c1cccc(-n2ccc3nc(COc4ccccc4)cn3c2=O)n1`, the Emax in series [1] is 87%. The metabolised at 0.25 h, 1 µM turned out to be 66% in series [3] and 90% in series [4]. Further, the concentration for a half-maximal effect (EC50) in series [2] is 284 nM.

With `O=c1n(-c2ccc(F)cn2)ccc2nc(COc3ccccc3)cn12`, the Emax in series [1] was found to be 87%. In series [2], the EC50 was found to be 587 nM.

Consider `Cn1ccc2nc(COc3ccccc3)cn2c1=O`, for which the Emax in series [1] came out at 67%. The EC50 in series [2] is over 10000 nM.

Turning to `Cc1ccnc(-n2ccc3nc(COc4ccccc4)cn3c2=O)c1`, the maximum response (Emax) in series [1] stood at 64%. For the same compound, the 50% effective concentration (EC50) in series [2] was 5100 nM.

Consider `Cc1ccc(N2CCc3nc(COc4ccccc4)cn3C2=O)nc1`, for which the maximum response (Emax) in series [1] came to 74%. Moreover, the metabolised at 0.25 h, 1 µM in series [3] was 35%; in series [4] it was 98%. Besides, in series [2], the EC50 came to 485 nM.

Take `O=c1n(-c2ccc(F)cc2)ccc2nc(COc3ccccn3)cn12`: in series [1], the Emax came out at 88%. Also, in series [2], the EC50 came out at 3170 nM.

On to `Cc1cc2nc(COc3ccccc3)cn2c(=O)n1-c1ccc(F)cc1`, for which the Emax in series [1] came out at 60%. For the same compound, the concentration giving a half-maximal response (EC50) in series [2] worked out at 2070 nM.

Regarding `Cc1cccc(OCc2cn3c(=O)n(-c4ccc(F)cc4)ccc3n2)c1`, the Emax in series [1] was found to be 30%. For the same compound, the concentration giving a half-maximal response (EC50) in series [2] was 344 nM.

For `O=C1N(c2ccc(F)cc2)CCc2nc(COc3cccc(F)c3)cn21`, the maximal response (Emax) in series [1] is 72%. The metabolised at 0.25 h, 1 µM in series [3] is 0%; in series [4], 29%. Moreover, in series [2], the EC50 stood at 69 nM.

On to `O=c1[nH]ccc2nc(COc3ccccc3)cn12`, for which, in series [1], the Emax amounted to 19%. Besides, the EC50 in series [2] is over 30000 nM.

`Cc1cccc(-n2ccc3nc(COc4ccccc4)cn3c2=O)n1`: in series [1], the Emax is 64%. The EC50 in series [2] was 3580 nM.

With `Cc1ccc(-n2ccc3nc(COc4ccccc4)cn3c2=O)nc1`, in series [1], the Emax is 84%. The 50% effective concentration (EC50) in series [2] was determined as 2000 nM.

Consider `O=c1n(-c2ccc(F)cc2)ccc2nc(COc3cccnc3)cn12`, for which the maximal effect (Emax) in series [1] came out at 65%. Also, the 50% effective concentration (EC50) in series [2] was over 10000 nM.

In the case of `O=c1n(CC2CC2)ccc2nc(COc3ccccc3)cn12`, the maximum response (Emax) in series [1] was found to be 47%. Also, the concentration giving a half-maximal response (EC50) in series [2] was determined as 1120 nM.
